From ChEMBL document CHEMBL1759916, “Bicyclo[2.2.2]octyltriazole inhibitors of 11β-hydoxysteroid dehydrogenase type 1. Pharmacological agents for the treatment of metabolic syndrome” (Bioorg Med Chem Lett, 2011)
Activity calls are given as the source filed them. The calls are words filed in the database; no cut-off is given here.

Tests used:
Mus musculus [1] = species: Mus musculus; experiment: Antidiabetic activity in B6-Ay mouse by oral glucose tolerance test; assay type: functional, organism-based
[2] = Distribution coefficient, log D of the compound by HPLC analysis; assay type: physicochemical; settings: octanol/water
[3] = Clearance in Beagle dog at 0.5 mg/kg, iv and 2 mg/kg, po; assay type: ADME, organism-based, Canis lupus familiaris; settings: in vivo
[4] = Clearance in Sprague-Dawley rat at 1 mg/kg, iv and 4 mg/kg, po; assay type: ADME, organism-based; settings: in vivo
[5] = Half life in Sprague-Dawley rat at 1 mg/kg, iv and 4 mg/kg, po; assay type: ADME, organism-based; settings: in vivo
[6] = Tmax in C57 mouse at 2 mg/kg, iv and 10 mg/kg, po; assay type: ADME, organism-based; settings: in vivo
[7] = biological target: T1, Nuclear receptor subfamily 1 group I member 2 (Homo sapiens, UniProt O75469); experiment: Activation of human PXR at 10 uM
T1 sequence (O75469 whole entry): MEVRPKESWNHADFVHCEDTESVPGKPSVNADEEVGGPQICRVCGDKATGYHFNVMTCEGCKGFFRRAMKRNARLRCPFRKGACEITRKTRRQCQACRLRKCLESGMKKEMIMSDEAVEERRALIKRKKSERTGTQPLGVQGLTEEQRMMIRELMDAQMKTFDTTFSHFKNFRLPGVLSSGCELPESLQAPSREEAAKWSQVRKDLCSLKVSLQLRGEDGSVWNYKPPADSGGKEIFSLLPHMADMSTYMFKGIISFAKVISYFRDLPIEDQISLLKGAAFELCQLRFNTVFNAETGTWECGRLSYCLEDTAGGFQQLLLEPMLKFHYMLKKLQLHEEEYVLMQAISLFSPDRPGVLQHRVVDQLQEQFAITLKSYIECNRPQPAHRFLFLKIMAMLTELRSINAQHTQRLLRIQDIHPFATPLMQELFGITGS
Method in brief: (§1)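 Cyp induction potential assessed in human liver microsomes; read out as human PXR activation, with test compound at 10 μM.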

[8] = Tmax in Beagle dog at 0.5 mg/kg, iv and 2 mg/kg, po; assay type: ADME, organism-based, Canis lupus familiaris; settings: in vivo
[9] = Volume of distribution in rhesus monkey at 0.5 mg/kg, iv and 2 mg/kg, po; assay type: ADME, organism-based, Macaca mulatta; settings: in vivo
[10] = Volume of distribution in Sprague-Dawley rat at 1 mg/kg, iv and 4 mg/kg, po; assay type: ADME, organism-based; settings: in vivo
[11] = Bioavailability in C57 mouse at 2 mg/kg, iv and 10 mg/kg, po; assay type: ADME, organism-based; settings: in vivo
Method in brief: (§2)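 Mouse PK from 2 mg/kg IV and 10 mg/kg oral dosing. The PO AUC is reported normalized to dose.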

[12] = Solubility of the compound in water; assay type: physicochemical
[13] = Bioavailability in Sprague-Dawley rat 1 mg/kg, iv and 4 mg/kg, po; assay type: ADME, organism-based; settings: in vivo
[14] = Induction of cytochrome P450 activity in human liver microsomes; assay type: ADME; method in brief: as §1
[15] = Bioavailability in rhesus monkey at 0.5 mg/kg, iv and 2 mg/kg, po; assay type: ADME, organism-based, Macaca mulatta; settings: in vivo
[16] = Bioavailability in Beagle dog at 0.5 mg/kg, iv and 2 mg/kg, po; assay type: ADME, organism-based, Canis lupus familiaris; settings: in vivo
[17] = Clearance in C57 mouse at 2 mg/kg, iv; assay type: ADME, organism-based; parameters: dose 2 mg/kg, route intravenous; settings: in vivo; method in brief: as §2
Mus musculus [18] = experiment: Inhibition of 11beta-HSD1 in ICR mouse assessed as inhibition of conversion of [3H]-cortisone to [3H]-cortisol at 10 mg/kg, po administered 4 hrs before [3H]-cortisone challenge; assay type: functional
Method in brief: (§3)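 Mouse pharmacodynamic model. Compound given 10 mg/kg PO, then 3H-cortisone by tail vein injection 1, 4 or 16 h after dosing. […] Plasma compound levels were measured after the PD studies.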

[19] = Tmax in Sprague-Dawley rat at 1 mg/kg, iv and 4 mg/kg, po; assay type: ADME, organism-based; settings: in vivo
[20] = Half life in Beagle dog at 0.5 mg/kg, iv and 2 mg/kg, po; assay type: ADME, organism-based, Canis lupus familiaris; settings: in vivo
Mus musculus [21] = experiment: Inhibition of 11beta-HSD1 in ICR mouse assessed as inhibition of conversion of [3H]-cortisone to [3H]-cortisol at 10 mg/kg, po administered 16 hrs before [3H]-cortisone challenge; assay type: functional; method in brief: as §3
[22] = Clearance in rhesus monkey at 0.5 mg/kg, iv and 2 mg/kg, po; assay type: ADME, organism-based, Macaca mulatta; settings: in vivo
[23] = Half life in rhesus monkey at 0.5 mg/kg, iv and 2 mg/kg, po; assay type: ADME, organism-based, Macaca mulatta; settings: in vivo
Mus musculus [24] = species: Mus musculus; experiment: Antiobesity activity in diet-induced obesity mouse model; assay type: functional, organism-based
[25] = Volume of distribution in Beagle dog at 0.5 mg/kg, iv and 2 mg/kg, po; assay type: ADME, organism-based, Canis lupus familiaris; settings: in vivo
Mus musculus [26] = species: Mus musculus; experiment: Antiatherosclerotic activity in Apo-E knockout mouse model; assay type: functional, organism-based
[27] = Volume of distribution in C57 mouse at 2 mg/kg, iv and 10 mg/kg, po; assay type: ADME, organism-based; settings: in vivo
[28] = Half life in C57 mouse at 2 mg/kg, iv and 10 mg/kg, po; assay type: ADME, organism-based; settings: in vivo
[29] = Tmax in rhesus monkey at 0.5 mg/kg, iv and 2 mg/kg, po; assay type: ADME, organism-based, Macaca mulatta; settings: in vivo

CCS(=O)(=O)CCC12CCC(c3nnc(-c4ccccc4C(F)(F)F)n3C)(CC1)CC2
Activity (Mus musculus [1]): Active
logD [2]: 2.2
clearance [3]: 0.114 L/h/kg
clearance [4]: 0.174 L/h/kg
half-life [5]: 4.9 h
Tmax [6]: 5 h
Activity [7]: < 10%
Tmax [8]: 2 h
Vd [9]: 1.6 L/kg
Vd [10]: 1.1 L/kg
bioavailability [11]: 24%
solubility [12]: > 1 mg/mL
bioavailability [13]: 87%
Activity [14]: Not Active
bioavailability [15]: 89%
bioavailability [16]: 59%
clearance [17]: 0.126 L/h/kg
inhibition in vivo at 10 mg/kg (Mus musculus [18]): 89%
Tmax [19]: 2 h
half-life [20]: 12.2 h
inhibition in vivo at 10 mg/kg (Mus musculus [21]): 76%
clearance [22]: 0.24 L/h/kg
half-life [23]: 6.5 h
Activity (Mus musculus [24]): Active
Vd [25]: 1.7 L/kg
Activity (Mus musculus [26]): Active
Vd [27]: 0.72 L/kg
half-life [28]: 4.8 h
Tmax [29]: 2 h
